Measurements from ChEMBL document CHEMBL4613227, “Synthesis and evaluation of the HIF-1α inhibitory activity of 3(5)-substituted-4-(quinolin-4-yl)- and 4-(2-phenylpyridin-4-yl)pyrazoles as inhibitors of ALK5” (Bioorg Med Chem Lett, 2020).
Active and inactive are the calls of the source. The calls are words filed in the database; no cut-off is given here.

Assays:
[1] = target: T1, TGF-beta receptor type-1 (Homo sapiens) (UniProt P36897); assay: Inhibition of recombinant GST-tagged human ALK5 expressed in baculovirus infected Sf9 insect cells assessed as residual activity at 10 uM
T1 sequence (whole entry): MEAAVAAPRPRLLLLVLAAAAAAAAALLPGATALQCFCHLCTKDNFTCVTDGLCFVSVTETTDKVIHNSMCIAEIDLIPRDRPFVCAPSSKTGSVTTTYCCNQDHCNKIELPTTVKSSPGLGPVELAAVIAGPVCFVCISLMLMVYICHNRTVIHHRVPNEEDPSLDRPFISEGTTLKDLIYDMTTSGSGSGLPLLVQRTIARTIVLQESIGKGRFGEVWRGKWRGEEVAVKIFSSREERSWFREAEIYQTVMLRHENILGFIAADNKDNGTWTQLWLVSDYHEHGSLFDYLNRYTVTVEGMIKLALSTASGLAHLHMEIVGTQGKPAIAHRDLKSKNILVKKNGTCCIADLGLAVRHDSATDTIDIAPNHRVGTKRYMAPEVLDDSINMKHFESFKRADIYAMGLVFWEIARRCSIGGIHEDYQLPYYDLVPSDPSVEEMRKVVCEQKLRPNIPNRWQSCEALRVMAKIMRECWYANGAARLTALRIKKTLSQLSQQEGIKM
Procedure, shortened: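 Single-point kinase screen at 10 μM, in duplicate; ALK5 as human GST-fusion from baculovirus/Sf9, p38α as untagged human protein from E. coli; residual activity relative to DMSO vehicle, mean ± SD of two independent experiments.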

[2] = target: Mitogen-activated protein kinase 14 (Homo sapiens, UniProt Q16539); assay: Inhibition of recombinant human p38alpha expressed in Escherichia coli
Mitogen-activated protein kinase 14, sequence (Q16539 whole entry, the tested form may be a part): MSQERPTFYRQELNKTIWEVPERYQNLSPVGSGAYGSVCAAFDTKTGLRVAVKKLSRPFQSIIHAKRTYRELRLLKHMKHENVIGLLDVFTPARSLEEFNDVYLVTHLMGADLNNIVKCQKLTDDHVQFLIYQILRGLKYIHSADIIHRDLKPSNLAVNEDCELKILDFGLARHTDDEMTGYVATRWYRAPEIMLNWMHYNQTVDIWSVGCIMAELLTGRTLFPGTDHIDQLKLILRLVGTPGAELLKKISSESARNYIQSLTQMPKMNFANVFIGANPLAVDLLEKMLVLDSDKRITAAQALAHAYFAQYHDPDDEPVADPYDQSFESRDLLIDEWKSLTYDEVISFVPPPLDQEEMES
Procedure, shortened: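 IC50 determination against ALK5 (human GST-fusion, Sf9 baculovirus) and p38α (untagged human, E. coli); values averaged from three independent experiments run in triplicate.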

[3] = target: Hypoxia-inducible factor 1-alpha (Homo sapiens) (UniProt Q16665); assay: Inhibition of HIF1-alpha (unknown origin)
Hypoxia-inducible factor 1-alpha (Homo sapiens), sequence (Q16665 whole entry, looked up): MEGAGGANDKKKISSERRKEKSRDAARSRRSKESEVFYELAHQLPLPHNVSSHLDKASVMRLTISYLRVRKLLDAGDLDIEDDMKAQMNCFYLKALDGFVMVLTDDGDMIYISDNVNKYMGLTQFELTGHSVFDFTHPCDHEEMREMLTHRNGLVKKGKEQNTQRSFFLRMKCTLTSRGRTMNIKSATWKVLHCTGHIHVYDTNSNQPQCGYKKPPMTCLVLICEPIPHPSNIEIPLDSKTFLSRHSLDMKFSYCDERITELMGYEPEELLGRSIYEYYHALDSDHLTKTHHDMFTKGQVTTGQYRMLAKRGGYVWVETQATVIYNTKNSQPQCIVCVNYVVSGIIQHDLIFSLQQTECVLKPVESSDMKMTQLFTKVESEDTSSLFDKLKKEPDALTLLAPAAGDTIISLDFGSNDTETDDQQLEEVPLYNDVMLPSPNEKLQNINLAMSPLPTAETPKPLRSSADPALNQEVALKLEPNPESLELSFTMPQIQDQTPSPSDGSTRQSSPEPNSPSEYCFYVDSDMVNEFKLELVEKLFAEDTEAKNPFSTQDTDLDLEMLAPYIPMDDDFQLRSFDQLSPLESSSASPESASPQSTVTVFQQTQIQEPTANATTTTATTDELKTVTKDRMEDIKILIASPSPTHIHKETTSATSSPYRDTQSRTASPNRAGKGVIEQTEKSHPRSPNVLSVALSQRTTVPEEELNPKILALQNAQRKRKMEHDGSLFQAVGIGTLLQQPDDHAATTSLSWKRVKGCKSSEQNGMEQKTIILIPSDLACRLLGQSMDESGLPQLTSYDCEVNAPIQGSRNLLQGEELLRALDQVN

HCT-116 [4] = assay: Cytotoxicity against human HCT116 cells up to 50 uM after 24 hrs by MTT assay; assay type: cell-based; settings: hct-116, 24 h
Procedure, shortened: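 Cell viability of HCT116 by MTT after 24 h exposure to graded concentrations up to 50 μM.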

HCT-116 [5] = assay: Induction of apoptosis in human HCT116 cells assessed as viable cells at 50 uM after 12 hrs by Annexin-V/PI-staining based flow cytometric analysis (reference value: 95.3%); assay type: functional; settings: HCT-116, 12 h, read-out: Activity
HCT-116 [6] = assay: Induction of apoptosis in human HCT116 cells assessed as early apoptotic cells at 50 uM after 12 hrs by Annexin-V/PI-staining based flow cytometric analysis (reference value: 1%); assay type: functional
HCT-116 [7] = assay: Induction of apoptosis in human HCT116 cells assessed as viable cells at 50 uM preincubated for 12 hrs followed by TNF stimulation and measured after 24 hrs by Annexin-V/PI-staining based flow cytometric analysis (reference value: 92.4%); assay type: functional; settings: read-out: Activity
HCT-116 [8] = assay: Induction of apoptosis in human HCT116 cells assessed as effect on cleaved caspase 8 expression at 50 uM after 12 hrs by Western blot analysis; assay type: functional, cell-based
HCT-116 [9] = assay: Induction of apoptosis in human HCT116 cells assessed as effect on cleaved caspase 3 expression at 50 uM after 12 hrs by Western blot analysis; assay type: functional, cell-based
HCT-116 [10] = assay: Induction of apoptosis in human HCT116 cells assessed as PARP cleavage at 50 uM after 12 hrs by Western blot analysis; assay type: functional, cell-based
HCT-116 [11] = assay: Down regulation of TNF-induced ICAM-1 protein expression in human HCT116 cells at 50 uM pretreated for 12 hrs followed by TNF stimulation and measured after 24 hrs by Western blot analysis; assay type: functional, cell-based
Procedure, shortened: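 HCT116 pretreated 12 h with 50 μM, then TNF (10 ng/mL) 24 h; whole cell extracts immunoblotted for ICAM-1, MMP-9, VEGF with tubulin as loading reference.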

HCT-116 [12] = assay: Down regulation of TNF-induced ICAM-1 mRNA expression in human HCT116 cells at 50 uM pretreated for 12 hrs followed by TNF stimulation and measured after 12 hrs by Western blot analysis; assay type: functional, cell-based; settings: in the assay text read “RT-PCR analysis” for “Western blot analysis”
Procedure, shortened: (§1)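 HCT116 preincubated 12 h with graded concentrations, then TNF 10 ng/mL for a further 12 h; ICAM-1, VEGF, MMP-9 transcripts measured by RT-PCR, GAPDH for equal RNA loading.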

HCT-116 [13] = assay: Down regulation of TNF-induced VEGF mRNA expression in human HCT116 cells at 50 uM pretreated for 12 hrs followed by TNF stimulation and measured after 12 hrs by Western blot analysis; assay type: functional, cell-based; settings: in the assay text read “RT-PCR analysis” for “Western blot analysis”; procedure, shortened: as §1
HCT-116 [14] = assay: Inhibition of colony formation in TNF-induced human HCT116 cells pretreated with compound for 12 hrs before TNF stimulation for 30 mins and followed by replacement of fresh medium incubated for 10 days by crystal violet staining based analysis; assay type: functional, cell-based
Procedure, shortened: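 HCT116 treated 12 h (10, 30, 50 μM), then TNF 10 ng/ml 30 min; medium replaced, growth continued 10 days; crystal violet staining; mean ± SD of three independent experiments.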

- Activity [1]: 2%
- IC50 [2]: 0.104 µM
- inhibition [3]: Active
Compound: Cc1cccc(-c2nn(CC(=S)Nc3cccc(C#N)c3)cc2-c2ccnc3ccccc23)n1
- Activity (HCT-116 [4]): Non-Toxic
- viability at 50 µM (HCT-116 [5]): 85.2%
- Activity (HCT-116 [6]): 3.1%
- viability at 50 µM (HCT-116 [7]): 86.8%
- Activity (HCT-116 [8]): Active
- Activity (HCT-116 [9]): Active
- Activity (HCT-116 [10]): Active
- Activity (HCT-116 [11]): Active
- Activity (HCT-116 [12]): Active
- Activity (HCT-116 [13]): Active
- inhibition (HCT-116 [14]): Dose-dependent effect
